Assay results: ChEMBL document CHEMBL3797175, “Discovery of 6-(difluoro(6-(4-fluorophenyl)-[1,2,4]triazolo[4,3-b][1,2,4]triazin-3-yl)methyl)quinoline as a highly potent and selective c-Met inhibitor” (Eur J Med Chem, 2016)

How the values were obtained:
[1] = target: T1, TPR/MET fusion protein (Mus musculus) (UniProt P16056+F6ZDS4); test: Inhibition of TPR-MET in mouse […] cells assessed as inhibition of cell proliferation at 1 uM after 72 hrs by SRB or MTT assay relative to control; assay type: cell-based
T1 sequence (F6ZDS4 whole entry partner, the tested form may be a part): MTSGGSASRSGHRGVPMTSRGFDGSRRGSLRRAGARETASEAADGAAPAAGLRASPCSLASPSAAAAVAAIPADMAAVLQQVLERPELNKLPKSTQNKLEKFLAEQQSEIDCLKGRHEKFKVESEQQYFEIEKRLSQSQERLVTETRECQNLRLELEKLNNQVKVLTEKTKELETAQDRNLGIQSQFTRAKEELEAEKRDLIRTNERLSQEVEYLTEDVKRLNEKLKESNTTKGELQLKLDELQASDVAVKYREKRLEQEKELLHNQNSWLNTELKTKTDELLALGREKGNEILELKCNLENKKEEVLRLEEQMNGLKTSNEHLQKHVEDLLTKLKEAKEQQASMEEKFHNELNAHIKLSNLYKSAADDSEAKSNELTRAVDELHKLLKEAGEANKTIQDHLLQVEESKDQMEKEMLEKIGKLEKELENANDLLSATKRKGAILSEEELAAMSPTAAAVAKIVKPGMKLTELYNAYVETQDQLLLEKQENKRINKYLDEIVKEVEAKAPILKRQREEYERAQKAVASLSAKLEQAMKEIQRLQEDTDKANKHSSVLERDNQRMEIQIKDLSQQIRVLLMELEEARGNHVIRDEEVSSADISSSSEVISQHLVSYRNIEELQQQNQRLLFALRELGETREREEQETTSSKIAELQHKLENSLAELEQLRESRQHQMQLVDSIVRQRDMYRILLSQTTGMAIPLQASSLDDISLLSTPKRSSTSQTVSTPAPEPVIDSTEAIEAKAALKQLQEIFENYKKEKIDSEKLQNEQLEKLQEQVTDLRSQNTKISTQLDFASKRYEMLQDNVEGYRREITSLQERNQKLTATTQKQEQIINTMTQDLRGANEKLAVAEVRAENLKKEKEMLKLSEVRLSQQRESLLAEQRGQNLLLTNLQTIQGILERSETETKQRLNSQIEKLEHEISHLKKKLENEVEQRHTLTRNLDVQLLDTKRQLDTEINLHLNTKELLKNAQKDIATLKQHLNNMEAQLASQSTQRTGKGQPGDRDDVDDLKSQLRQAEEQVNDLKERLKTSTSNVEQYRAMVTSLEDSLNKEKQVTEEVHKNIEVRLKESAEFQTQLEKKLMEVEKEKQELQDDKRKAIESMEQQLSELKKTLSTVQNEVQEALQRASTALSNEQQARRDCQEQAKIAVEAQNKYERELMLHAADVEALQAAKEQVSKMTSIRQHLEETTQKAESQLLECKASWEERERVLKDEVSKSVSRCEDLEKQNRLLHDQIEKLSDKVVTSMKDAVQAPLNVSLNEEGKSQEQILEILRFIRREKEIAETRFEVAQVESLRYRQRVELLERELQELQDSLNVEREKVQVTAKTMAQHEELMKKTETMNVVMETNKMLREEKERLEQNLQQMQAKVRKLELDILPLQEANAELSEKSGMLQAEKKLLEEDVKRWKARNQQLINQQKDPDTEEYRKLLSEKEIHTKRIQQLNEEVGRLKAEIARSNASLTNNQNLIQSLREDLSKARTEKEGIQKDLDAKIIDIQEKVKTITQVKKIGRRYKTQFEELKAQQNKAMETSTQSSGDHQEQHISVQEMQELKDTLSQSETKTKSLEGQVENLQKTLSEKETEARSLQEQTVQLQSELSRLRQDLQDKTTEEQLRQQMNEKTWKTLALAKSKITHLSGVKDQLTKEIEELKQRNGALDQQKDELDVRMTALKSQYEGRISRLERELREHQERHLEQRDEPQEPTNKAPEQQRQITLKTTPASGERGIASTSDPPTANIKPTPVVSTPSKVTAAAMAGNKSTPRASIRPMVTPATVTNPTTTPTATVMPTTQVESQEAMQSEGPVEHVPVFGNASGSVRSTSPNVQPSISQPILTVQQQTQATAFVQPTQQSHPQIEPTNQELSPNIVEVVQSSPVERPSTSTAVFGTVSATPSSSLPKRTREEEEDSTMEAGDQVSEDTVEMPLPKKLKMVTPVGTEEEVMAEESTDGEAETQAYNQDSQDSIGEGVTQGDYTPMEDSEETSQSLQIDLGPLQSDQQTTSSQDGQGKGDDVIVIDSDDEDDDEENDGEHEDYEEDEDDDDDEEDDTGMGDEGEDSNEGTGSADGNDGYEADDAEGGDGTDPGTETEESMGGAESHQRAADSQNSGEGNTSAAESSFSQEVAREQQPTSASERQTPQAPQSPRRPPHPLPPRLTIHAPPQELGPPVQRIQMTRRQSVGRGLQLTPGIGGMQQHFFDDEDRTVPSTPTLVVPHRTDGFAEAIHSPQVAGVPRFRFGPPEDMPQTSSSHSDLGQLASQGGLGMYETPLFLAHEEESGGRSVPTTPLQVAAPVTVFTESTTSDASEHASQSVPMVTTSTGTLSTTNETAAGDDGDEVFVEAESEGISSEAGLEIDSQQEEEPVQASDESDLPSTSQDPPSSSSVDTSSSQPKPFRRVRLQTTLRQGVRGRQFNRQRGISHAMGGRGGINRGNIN
T1 sequence (P16056 25-1379 limits assumed): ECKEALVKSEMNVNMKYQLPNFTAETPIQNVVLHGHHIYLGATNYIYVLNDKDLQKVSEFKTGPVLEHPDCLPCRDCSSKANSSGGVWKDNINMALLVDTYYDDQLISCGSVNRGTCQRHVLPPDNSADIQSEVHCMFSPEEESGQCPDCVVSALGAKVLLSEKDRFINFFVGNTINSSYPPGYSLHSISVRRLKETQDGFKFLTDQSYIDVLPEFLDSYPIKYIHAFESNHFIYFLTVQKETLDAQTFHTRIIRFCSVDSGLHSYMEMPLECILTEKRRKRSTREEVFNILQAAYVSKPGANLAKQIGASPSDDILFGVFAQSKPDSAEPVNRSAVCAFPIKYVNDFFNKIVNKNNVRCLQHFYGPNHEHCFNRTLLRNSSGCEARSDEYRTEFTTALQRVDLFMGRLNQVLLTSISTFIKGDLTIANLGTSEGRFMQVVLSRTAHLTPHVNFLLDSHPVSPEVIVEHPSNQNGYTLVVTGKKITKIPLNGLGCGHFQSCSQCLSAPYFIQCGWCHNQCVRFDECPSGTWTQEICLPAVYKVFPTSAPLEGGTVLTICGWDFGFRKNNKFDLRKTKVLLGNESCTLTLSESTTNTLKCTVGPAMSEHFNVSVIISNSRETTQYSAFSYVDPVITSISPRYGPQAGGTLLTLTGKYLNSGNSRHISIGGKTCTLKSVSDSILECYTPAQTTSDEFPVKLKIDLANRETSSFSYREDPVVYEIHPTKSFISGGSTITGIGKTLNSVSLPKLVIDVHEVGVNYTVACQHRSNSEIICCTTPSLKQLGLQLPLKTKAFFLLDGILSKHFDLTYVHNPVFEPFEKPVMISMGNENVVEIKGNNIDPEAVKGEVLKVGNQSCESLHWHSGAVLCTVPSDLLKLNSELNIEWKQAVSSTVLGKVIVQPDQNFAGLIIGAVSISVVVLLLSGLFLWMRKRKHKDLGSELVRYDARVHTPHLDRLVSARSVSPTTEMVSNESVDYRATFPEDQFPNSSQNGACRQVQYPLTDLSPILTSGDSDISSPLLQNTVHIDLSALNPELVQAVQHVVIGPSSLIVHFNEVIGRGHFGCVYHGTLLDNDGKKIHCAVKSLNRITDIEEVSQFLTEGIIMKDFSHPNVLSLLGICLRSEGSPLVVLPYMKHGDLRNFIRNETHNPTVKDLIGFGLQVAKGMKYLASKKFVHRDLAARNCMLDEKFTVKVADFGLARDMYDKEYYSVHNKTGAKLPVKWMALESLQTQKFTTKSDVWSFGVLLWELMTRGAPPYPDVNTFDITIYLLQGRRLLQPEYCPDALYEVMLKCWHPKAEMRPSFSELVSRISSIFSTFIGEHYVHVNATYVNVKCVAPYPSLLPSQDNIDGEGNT
Procedure, shortened: (§1)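 Cells seeded, exposed next day to a range of concentrations for 72 h. Growth read by sulforhodamine B or MTT. IC50 from four-parameter concentration-response fit. Each concentration tested at least in triplicate, with at least 2 experiments.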

[2] = target: T1, TPR/MET fusion protein (Mus musculus); test: Inhibition of TPR-MET in mouse […] cells assessed as inhibition of cell proliferation at 10 uM after 72 hrs by SRB or MTT assay relative to control; assay type: cell-based; procedure, shortened: as §1
Mus musculus = test: Toxicity in athymic nude mouse xenografted with human EBC1 cells assessed as body weight loss at 25 mg/kg, po bid for 21 days measured twice a week during compound dosing; assay type: organism-based; conditions: in vivo, 504 h
Procedure, shortened: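 Nude mice carrying s.c. EBC-1 tumor fragments, randomized at 100–200 mm³ (n=6 treated, n=12 vehicle). Dosed orally twice daily for 21 days. Body weight and caliper tumor volume measured twice weekly.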

[3] = Volume of distribution at steady state in Sprague-Dawley rat at 2 mg/kg, iv administered as single dose; assay type: ADME, organism-based; conditions: in vivo, read-out: Vdss
Procedure, shortened: (§2)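 Male Sprague-Dawley rats (n=3), single dose. IV 2 mg/kg in 1% DMA/9% Cremophor/90% saline; PO 10 mg/kg in 0.5% CMC-Na. For one compound, IV 10 mg/kg in DMSO/Tween 80/PEG40 and PO 10 mg/kg in 10% DMSO/5% Tween 80/85% saline.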

[4] = Cmax in Sprague-Dawley rat at 10 mg/kg, po administered as single dose; assay type: ADME, organism-based; design: dose 10 mg/kg, route oral; conditions: in vivo
Procedure, shortened: (§3)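 Male Sprague Dawley rats (n=3), single dose. iv 2 mg/kg in 1% DMA/9% Cremophor/90% saline. po 10 mg/kg in 0.5% CMC-Na. Where iv was 10 mg/kg: 10% DMSO/10% Tween 80/80% (40% PEG40); po in that case in 10% DMSO/5% Tween 80/85% saline.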

[5] = AUC (0 to infinity) in Sprague-Dawley rat at 10 mg/kg, po administered as single dose; assay type: ADME, organism-based; design: dose 10 mg/kg, route oral, time infinity; conditions: in vivo
[6] = Tmax in Sprague-Dawley rat at 10 mg/kg, po administered as single dose; assay type: ADME, organism-based; conditions: in vivo; procedure, shortened: as §2
[7] = Oral bioavailability in Sprague-Dawley rat at 10 mg/kg administered as single dose; assay type: ADME, organism-based; conditions: in vivo; procedure, shortened: as §2
[8] = Antitumor activity against human EBC1 cells xenografted in athymic nude mouse assessed as tumor growth inhibition at 12.5 mg/kg, po bid for 21 days measured twice a week during compound dosing relative to control; assay type: functional; conditions: EBC-1, po, 504 h, read-out: TGI
Procedure, shortened: (§4)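 Nude mice bearing s.c. tumours. Cells were first grown s.c. to 700–800 mm³, then 1.5 mm³ fragments were transplanted s.c. into the right flank. Mice were randomised at 100–200 mm³ (n=6 treated, n=12 vehicle) and dosed orally twice daily for 21 days. Caliper measurement twice weekly; TV = length×width²/2. TGI taken on the final day versus vehicle; Student's t test.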

[9] = Antitumor activity against human EBC1 cells xenografted in athymic nude mouse assessed as tumor growth inhibition at 25 mg/kg, po bid for 21 days measured twice a week during compound dosing relative to control; assay type: functional; conditions: EBC-1, po, 504 h, read-out: TGI; procedure, shortened: as §4
[10] = Clearance in Sprague-Dawley rat at 2 mg/kg, iv administered as single dose; assay type: ADME, organism-based; conditions: in vivo; procedure, shortened: as §3
[11] = Half life in Sprague-Dawley rat at 2 mg/kg, iv administered as single dose; assay type: ADME, organism-based; conditions: in vivo; procedure, shortened: as §3
[12] = target: Hepatocyte growth factor receptor (Homo sapiens, UniProt P08581); test: Inhibition of recombinant c-Met (unknown origin) using poly (Glu, Tyr) 4:1 as substrate incubated for 60 mins by ELISA
Hepatocyte growth factor receptor, sequence (P08581 whole entry): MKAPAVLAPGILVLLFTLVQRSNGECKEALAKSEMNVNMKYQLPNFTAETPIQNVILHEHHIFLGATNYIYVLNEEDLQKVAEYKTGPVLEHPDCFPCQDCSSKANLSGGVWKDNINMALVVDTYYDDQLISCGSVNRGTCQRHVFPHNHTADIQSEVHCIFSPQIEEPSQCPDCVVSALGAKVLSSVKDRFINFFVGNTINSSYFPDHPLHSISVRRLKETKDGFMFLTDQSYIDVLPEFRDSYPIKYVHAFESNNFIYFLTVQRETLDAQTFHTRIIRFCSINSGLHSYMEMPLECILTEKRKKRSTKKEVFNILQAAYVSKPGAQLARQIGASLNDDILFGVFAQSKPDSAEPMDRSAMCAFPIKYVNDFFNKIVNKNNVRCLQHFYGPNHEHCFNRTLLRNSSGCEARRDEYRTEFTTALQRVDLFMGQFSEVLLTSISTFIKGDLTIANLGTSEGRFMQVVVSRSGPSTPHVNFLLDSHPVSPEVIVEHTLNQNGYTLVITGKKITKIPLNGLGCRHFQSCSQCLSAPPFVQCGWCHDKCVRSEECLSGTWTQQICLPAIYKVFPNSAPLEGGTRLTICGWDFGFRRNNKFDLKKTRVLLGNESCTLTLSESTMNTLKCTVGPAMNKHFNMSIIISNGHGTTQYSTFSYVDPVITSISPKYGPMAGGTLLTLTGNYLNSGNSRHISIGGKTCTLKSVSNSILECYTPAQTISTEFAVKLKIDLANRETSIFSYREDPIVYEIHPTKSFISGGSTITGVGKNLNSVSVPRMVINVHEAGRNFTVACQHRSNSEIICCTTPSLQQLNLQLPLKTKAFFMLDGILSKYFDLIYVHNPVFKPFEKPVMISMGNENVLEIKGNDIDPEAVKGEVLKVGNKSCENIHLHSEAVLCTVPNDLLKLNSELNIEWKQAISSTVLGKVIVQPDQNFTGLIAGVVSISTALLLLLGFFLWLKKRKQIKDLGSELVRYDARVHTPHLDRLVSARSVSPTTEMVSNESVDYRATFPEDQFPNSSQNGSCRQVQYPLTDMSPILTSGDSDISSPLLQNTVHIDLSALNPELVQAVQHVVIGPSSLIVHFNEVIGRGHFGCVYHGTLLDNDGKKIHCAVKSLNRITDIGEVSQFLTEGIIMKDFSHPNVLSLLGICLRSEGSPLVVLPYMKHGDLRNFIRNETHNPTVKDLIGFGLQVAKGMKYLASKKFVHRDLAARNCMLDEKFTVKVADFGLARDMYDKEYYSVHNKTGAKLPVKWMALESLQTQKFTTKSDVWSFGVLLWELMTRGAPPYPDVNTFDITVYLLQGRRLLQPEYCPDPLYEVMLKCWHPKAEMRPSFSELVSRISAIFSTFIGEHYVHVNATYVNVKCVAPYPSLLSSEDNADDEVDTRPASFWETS

[13] = Volume of distribution at steady state in Sprague-Dawley rat at 10 mg/kg, iv administered as single dose; assay type: ADME, organism-based; conditions: in vivo, read-out: Vdss; procedure, shortened: as §2
[14] = Half life in Sprague-Dawley rat at 10 mg/kg, iv administered as single dose; assay type: ADME, organism-based; conditions: in vivo; procedure, shortened: as §3
[15] = Clearance in Sprague-Dawley rat at 10 mg/kg, iv administered as single dose; assay type: ADME, organism-based; conditions: in vivo; procedure, shortened: as §3

| Compound | inhibition [1] | inhibition [2] | further results |
| --- | --- | --- | --- |
| Cn1cc(-c2cnc3nnc(Cc4ccc5ncccc5c4)n3n2)cn1 | 76.9% | 77.8% | – |
| CCn1cc(-c2cnc3nnc(Cc4ccc5ncccc5c4)n3n2)cn1 | 85.5% | 97.1% | – |
| c1ccc(-c2cnc3nnc(Cc4ccc5ncccc5c4)n3n2)cc1 | 58.4% | 80.9% | – |
| c1cnc2ccc(Cc3nnc4ncc(-c5cnc6ccccc6c5)nn34)cc2c1 | 63.1% | 78% | – |
| CC(C)(C)OC(=O)N1CCC(n2cc(-c3cnc4nnc(Cc5ccc6ncccc6c5)n4n3)cn2)CC1 | 68.9% | 86.6% | – |
| COc1cccc(-c2cnc3nnc(Cc4ccc5ncccc5c4)n3n2)c1 | 69.8% | 81% | – |
| c1ccc(COc2ccc(-c3cnc4nnc(Cc5ccc6ncccc6c5)n4n3)cc2)cc1 | 53.8% | 88% | – |
| Oc1cccc(-c2cnc3nnc(Cc4ccc5ncccc5c4)n3n2)c1 | 36.1% | 69.9% | – |
| c1csc(-c2cnc3nnc(Cc4ccc5ncccc5c4)n3n2)c1 | 85.9% | 89.3% | – |
| CCCn1cc(-c2cnc3nnc(C(F)(F)c4ccc5ncccc5c4)n3n2)cn1 | – | – | Activity (Mus musculus): Toxic; Vd [3]: 3.2 L/kg; Cmax [4]: 1610 ng/mL; AUC(0-inf) [5]: 3390 ng·h/mL; Tmax [6]: 0.5 h; bioavailability [7]: 61.6%; inhibition in vivo at 12.5 mg/kg [8]: 75.9%; inhibition in vivo at 25 mg/kg [9]: 96.6%; clearance [10]: 30.7 mL/min/kg; half-life [11]: 1.21 h |
| c1cnc2ccc(Cc3nnc4ncc(-c5cnn(C6CCNCC6)c5)nn34)cc2c1 | 14.9% | 77% | – |
| Clc1ccc(-c2cnc3nnc(Cc4ccc5ncccc5c4)n3n2)cc1 | 69.2% | 80.6% | – |
| CCCn1cc(-c2cnc3nnc(Cc4ccc5ncccc5c4)n3n2)cn1 | 88.1% | 88.4% | – |
| Oc1cccc(-c2cnc3nnc(Cc4c[nH]c5ccccc45)n3n2)c1 | 8.2% | 10.2% | – |
| O=[N+]([O-])c1cccc(-c2cnc3nnc(Cc4ccc5ncccc5c4)n3n2)c1 | 76.6% | 88.3% | – |
| c1ccc(Cn2cc(-c3cnc4nnc(Cc5ccc6ncccc6c5)n4n3)cn2)cc1 | 68.3% | 89.5% | – |
| Brc1ccc(-c2cnc3nnc(Cc4ccc5ncccc5c4)n3n2)cc1 | 75.8% | 83.6% | – |
| FC(F)(c1ccc2ncccc2c1)c1nnc2ncc(-c3ccco3)nn12 | – | – | Vd [3]: 5.14 L/kg; Cmax [4]: 961 ng/mL; AUC(0-inf) [5]: 2040 ng·h/mL; Tmax [6]: 0.42 h; bioavailability [7]: 48%; inhibition in vivo at 12.5 mg/kg [8]: 50.1%; inhibition in vivo at 25 mg/kg [9]: 65.8%; clearance [10]: 39.5 mL/min/kg; half-life [11]: 1.53 h |
| Cn1cc(-c2ccc3nnc(C(F)(F)c4ccc5ncccc5c4)n3n2)cn1 [JNJ-38877605] | 70.8% | 72.2% | IC50 [12]: 0.95 nM |
| Brc1ccc(-c2cnc3nnc(Cc4c[nH]c5ccccc45)n3n2)cc1 | 9.9% | 17.3% | – |
| Cn1cc(-c2cnc3nnc(C(F)(F)c4ccc5ncccc5c4)n3n2)cn1 | – | – | Vd [13]: 0.81 L/kg; Cmax [4]: 209 ng/mL; half-life [14]: 1.14 h; AUC(0-inf) [5]: 780 ng·h/mL; Tmax [6]: 2.5 h; bioavailability [7]: 9.4%; clearance [15]: 22.3 mL/min/kg |
| Clc1ccc(-c2cnc3nnc(Cc4ccc5ncccc5c4)n3n2)cc1Cl | 82.2% | 83.5% | – |
| c1ccc(COc2ccc(-c3cnc4nnc(Cc5c[nH]c6ccccc56)n4n3)cc2)cc1 | 26.9% | 58% | – |
